{"source": "ChEMBL document CHEMBL4130626", "about": "“α-Arylidene Diacylglycerol-Lactones (DAG-Lactones) as Selective Ras Guanine-Releasing Protein 3 (RasGRP3) Ligands” (J Med Chem, 2018)", "key": {"[1]": {"molecular_target": "Protein kinase C delta type (Homo sapiens, UniProt Q05655)", "sequence (Q05655 whole entry)": "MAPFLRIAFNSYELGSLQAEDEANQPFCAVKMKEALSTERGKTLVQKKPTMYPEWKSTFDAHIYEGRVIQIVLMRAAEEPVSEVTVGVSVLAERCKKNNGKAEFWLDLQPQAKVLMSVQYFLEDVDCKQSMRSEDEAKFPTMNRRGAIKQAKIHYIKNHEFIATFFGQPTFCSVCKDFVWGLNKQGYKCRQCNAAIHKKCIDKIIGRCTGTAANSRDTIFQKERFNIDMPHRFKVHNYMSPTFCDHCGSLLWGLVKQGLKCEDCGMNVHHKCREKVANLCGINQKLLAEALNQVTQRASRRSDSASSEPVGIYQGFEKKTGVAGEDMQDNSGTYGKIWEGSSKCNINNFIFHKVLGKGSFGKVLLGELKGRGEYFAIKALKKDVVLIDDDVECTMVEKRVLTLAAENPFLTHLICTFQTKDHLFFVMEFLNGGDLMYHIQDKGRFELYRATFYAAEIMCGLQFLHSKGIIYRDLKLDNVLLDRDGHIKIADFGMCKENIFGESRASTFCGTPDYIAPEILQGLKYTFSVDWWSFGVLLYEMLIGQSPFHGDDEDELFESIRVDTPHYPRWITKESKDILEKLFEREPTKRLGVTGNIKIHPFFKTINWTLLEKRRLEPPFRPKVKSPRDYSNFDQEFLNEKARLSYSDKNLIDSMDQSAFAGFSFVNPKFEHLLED", "experiment": "Activation of PKCdelta (unknown origin) expressed in human LNCAP cells harboring GFP-tagged RasGRP1 assessed as phosphorylation at ser299 residues after 30 mins by immunoblot method", "type": "cell-based", "summary_of_the_method": "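PKCδ activation read as phospho-S299 on western blots of lysates (50 µg protein, 10% SDS-PAGE, milk blocking, anti-PKCδS299 overnight). Cells: GFP-RasGRP1/3-transfected HEK293 or LNCaP, or Ramos, treated 30 min at 37 °C with half-log doses (maximum 10 µM), 1000 nM PMA or DMSO. Scanned intensities normalized to 1000 nM PMA; EC50 mean ± SEM, n = 3; values above 10 µM extrapolated.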"}, "[2]": {"molecular_target": "T1, RAS guanyl-releasing protein 1 (Homo sapiens, UniProt O95267)", "T1 sequence (O95267 whole entry)": "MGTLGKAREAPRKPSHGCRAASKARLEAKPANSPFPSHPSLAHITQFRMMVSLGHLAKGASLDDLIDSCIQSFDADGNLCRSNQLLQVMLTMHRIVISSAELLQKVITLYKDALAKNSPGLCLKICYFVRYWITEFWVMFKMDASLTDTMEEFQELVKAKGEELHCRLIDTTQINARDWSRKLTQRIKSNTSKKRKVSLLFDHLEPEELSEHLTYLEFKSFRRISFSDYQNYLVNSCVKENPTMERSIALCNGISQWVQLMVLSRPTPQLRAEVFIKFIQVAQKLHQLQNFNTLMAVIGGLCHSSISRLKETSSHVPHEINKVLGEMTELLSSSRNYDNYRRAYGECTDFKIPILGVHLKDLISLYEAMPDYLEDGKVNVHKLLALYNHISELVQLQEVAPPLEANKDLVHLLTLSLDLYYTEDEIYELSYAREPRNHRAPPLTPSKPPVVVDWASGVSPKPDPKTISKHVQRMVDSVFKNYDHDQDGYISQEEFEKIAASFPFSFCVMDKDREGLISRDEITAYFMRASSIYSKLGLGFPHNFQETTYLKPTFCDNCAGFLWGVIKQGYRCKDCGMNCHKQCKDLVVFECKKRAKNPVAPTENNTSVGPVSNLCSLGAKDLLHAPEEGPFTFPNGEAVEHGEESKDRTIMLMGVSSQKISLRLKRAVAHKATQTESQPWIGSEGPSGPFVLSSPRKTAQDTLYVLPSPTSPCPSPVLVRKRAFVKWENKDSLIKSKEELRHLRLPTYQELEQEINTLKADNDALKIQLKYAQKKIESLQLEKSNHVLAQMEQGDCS", "experiment": "Activation of GFP-tagged RasGRP1 (unknown origin) expressed in human LNCAP cells assessed as ERK1/2 phosphorylation after 30 mins by immunoblot method", "type": "cell-based", "summary_of_the_method": "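Cells expressing GFP-RasGRP1/3 (HEK293 or LNCaP, 48 h after plating, transfected; expression checked by fluorescence 24-48 h later) or Ramos with endogenous RasGRP3 treated with half-log increasing concentrations (max 10 µM), 1000 nM PMA or DMSO, 37 °C, 30 min, 5% CO2. RasGTP by Raf1 RBD bead pulldown and anti-Pan-Ras immunoblot; pERK by western blot. Band intensities normalized to 1000 nM PMA; EC50 from n = 3.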"}, "[3]": {"molecular_target": "T2, Ras guanyl-releasing protein 3 (Homo sapiens, UniProt Q8IV61)", "T2 sequence (Q8IV61 whole entry)": "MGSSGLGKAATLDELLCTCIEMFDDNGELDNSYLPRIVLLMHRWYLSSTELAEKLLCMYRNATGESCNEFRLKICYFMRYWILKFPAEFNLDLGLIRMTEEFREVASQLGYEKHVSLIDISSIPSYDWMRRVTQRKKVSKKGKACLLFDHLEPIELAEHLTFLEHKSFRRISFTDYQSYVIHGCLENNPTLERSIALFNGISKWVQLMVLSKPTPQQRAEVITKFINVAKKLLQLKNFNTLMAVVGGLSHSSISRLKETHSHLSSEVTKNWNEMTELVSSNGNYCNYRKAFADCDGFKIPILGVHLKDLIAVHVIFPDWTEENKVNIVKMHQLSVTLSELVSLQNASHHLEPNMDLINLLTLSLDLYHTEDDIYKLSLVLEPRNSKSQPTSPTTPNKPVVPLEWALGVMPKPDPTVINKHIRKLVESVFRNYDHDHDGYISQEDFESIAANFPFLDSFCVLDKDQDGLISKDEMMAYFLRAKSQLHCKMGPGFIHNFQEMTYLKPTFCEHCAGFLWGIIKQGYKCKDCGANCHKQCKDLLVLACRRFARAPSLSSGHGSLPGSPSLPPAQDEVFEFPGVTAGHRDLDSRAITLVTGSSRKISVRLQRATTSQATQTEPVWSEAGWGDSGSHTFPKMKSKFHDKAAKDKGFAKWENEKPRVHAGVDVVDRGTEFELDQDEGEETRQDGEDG", "experiment": "Displacement of [3H]PDBu from full length MBP-tagged human RasGRP3 expressed in Escherichia coli BL21 (DE3) after 5 mins by scintillation counting", "summary_of_the_method": "(§1)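 Competition of [3H]PDBu binding by polyethylene glycol precipitation, with 100 µg/ml phosphatidylserine and ≤0.003% Triton X-100, 5 min at 37 °C. Proteins: full-length purified human PKCα, PKCε; full-length RasGRP1; MBP-RasGRP3 from E. coli BL21(DE3) induced with 0.3 mM IPTG 6 h at room temperature. Ki mean ± SEM of ≥2 experiments, triplicate points.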"}, "[4]": {"molecular_target": "T3, Protein kinase C epsilon type (Homo sapiens, UniProt Q02156)", "T3 sequence (Q02156 whole entry)": "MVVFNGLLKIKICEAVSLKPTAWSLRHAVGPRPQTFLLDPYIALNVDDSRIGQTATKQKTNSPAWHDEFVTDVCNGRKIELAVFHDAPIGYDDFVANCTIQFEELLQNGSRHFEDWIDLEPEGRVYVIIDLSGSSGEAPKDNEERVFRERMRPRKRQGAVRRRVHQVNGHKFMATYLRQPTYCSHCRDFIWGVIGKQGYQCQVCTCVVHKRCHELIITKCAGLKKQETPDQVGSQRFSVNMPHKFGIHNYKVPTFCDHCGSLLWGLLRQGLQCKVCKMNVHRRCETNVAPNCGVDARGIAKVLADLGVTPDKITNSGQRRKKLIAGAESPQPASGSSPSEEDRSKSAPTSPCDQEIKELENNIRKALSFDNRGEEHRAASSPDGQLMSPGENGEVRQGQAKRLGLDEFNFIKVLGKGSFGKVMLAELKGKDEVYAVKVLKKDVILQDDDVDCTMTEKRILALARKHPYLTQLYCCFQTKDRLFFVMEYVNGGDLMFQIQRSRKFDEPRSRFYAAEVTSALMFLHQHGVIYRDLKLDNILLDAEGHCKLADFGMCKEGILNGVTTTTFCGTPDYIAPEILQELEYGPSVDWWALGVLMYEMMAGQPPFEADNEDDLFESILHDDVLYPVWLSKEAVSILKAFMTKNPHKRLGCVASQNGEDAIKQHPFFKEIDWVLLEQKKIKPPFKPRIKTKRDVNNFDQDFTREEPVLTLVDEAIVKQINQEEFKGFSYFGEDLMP", "experiment": "Displacement of [3H]PDBu from full length recombinant human PKCepsilon expressed in baculovirus expression system after 5 mins by scintillation counting", "summary_of_the_method": "as §1"}}}
{"smiles": "Cn1cc(/C=C2\\CC(CO)(COC(=O)C(C)(C)C)OC2=O)c2ccccc21", "note": "(centres undefined)", "values": [{"measurement": "EC50", "setting": "[1]", "result": 8030, "unit": "nM"}, {"measurement": "EC50", "setting": "[2]", "result": 3730, "unit": "nM"}, {"measurement": "Ki", "setting": "[3]", "result": 1.75, "unit": "nM"}, {"measurement": "Ki", "setting": "[4]", "result": 78.9, "unit": "nM"}]}
